# Laboratory results: the RNAGym collection of RNA variant scans (doi:10.1126/science.aae0568)
# Variants at the floor of the assay were thinned out.
# B1: tRNA (parent)
# chain: GUUCCGUUGGCGUAAUGGUAACGCGUCUCCCUCCUAAGGAGAAGACUGCGGGUUCGAGUCCCGUACGGAACG
# Variants of: B1
# Assay: yeast fitness relative to wild type (ratio to wild type); higher = fitter; tRNA-Arg(CCU), competitive growth, 37 C, YPD
# Method in brief: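 Variants of the tRNA-Arg(CCU) gene, chemically synthesised with a 3% per-site mutation rate at 69 sites, were placed at the native genomic locus in Saccharomyces cerevisiae. The pooled strains were competed in YPD at 37°C for 24 hours in six parallel replicates. Gene amplicons from the start population and from each end population were read by 100-nucleotide paired-end sequencing. Darwinian fitness relative to wild type came from changes in genotype frequencies; genotypes needed ≥ 100 starting reads, and estimates < 0.5 were set to 0.5.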
row,Variant,yeast fitness
1,GUUCCGUUGGCGUAAUGGUAACGCGUCUGCCUCGUAAGGAGAAGAAUGCGGGAUCGAGUCUCGUACGGAACG,0.544
2,GUUCCGUUGGCGUAAUGGUAACGCGUCUGCUUCCUAUGGAGAAGACUGCGGGUUCGAGUCCCGUACGGAACG,≤ 0.5
3,GUUCCGUUGGCGUAAUGGUAACGCGUCUGGCUCGUAAGGAGAAGACUGCGGGUUCGAGUACCGUACCGAACG,≤ 0.5
4,GUUCCGUUGGCGUAAUGGUAACGCGUCUGCCUCCUAAGGAGAAGAGUCCGGGUUCGAGUCCUGUACGGAACG,≤ 0.5
5,GUUCCGUUGGCGUAAUGGUAACGCGUCUGCUUCCUAAGGAGACCACUGCGGGUUCGAGUCCCGUACGCAACG,≤ 0.5
6,GUUCCGUUGGCGUAAUGGUAACGCGUCUGGCUCCUAAGGAGAAGAGUGCGGGUUCGAGUCCCGUACGGAACG,0.521
7,GUUCCGUUGGCGUAAUGGUAACGCGUCUGCCUCCUAAGGAGACGACUGCGCGUUCGCGUCCCGUACGGAACG,≤ 0.5
8,GUUCCGUUGGCGUAAUGGUAACGCGUCUGCAUCCUAAGGAGCAGACUGCGGGUUCGAGUCCCGUACCGAACG,0.606
9,GUUCCGUUGGCGUAAUGGUAACGCGUCUGCCUCCUAAGGAGAGGACUGGGGGUUCGAGUCCCGUACGGAACG,0.532
10,GUUCCGUUGGCGUAAUGGUAACGCGUCUGCCUUCUAAGGAGAAGACAGCGGGUUCGAGUCUCGUACGGCACG,≤ 0.5
11,GUUCCGUUGGCGUAAUGGUAACGCGUCUGCCUUCUAAGGAGAACACUCCGGGUUAGAGUCCCGUACGGAACG,≤ 0.5
12,GUUCCGUUGGCGUAAUGGUAACGCGUCUGCGUCCUAAGGAGAAGAGUGCGGGUUUGAGUCCCGUACGGAACG,≤ 0.5
13,GUUCCGUUGGCGUAAUGGUAACGCGUCUGCCUUCUAAGGAGAAGUCUGCGGGUUCGAGUCCCGUACGGAACG,≤ 0.5
14,GUUCCGUUGGCGUAAUGGUAACGCGUCUGCCUUCUAAGGAGAAGACUGCGGGUUCGAGUCCCGUCCGGAACG,0.554
15,GUUCCGUUGGCGUAAUGGUAACGCGUCUGCCUGCUAAGGAGCAGACUACGGGUUCGAGUCCCGUACGGAACG,0.777
16,GUUCCGUUGGCGUAAUGGUAACGCGUCUGCCUGCGAAGGAGAAAACUGCGGGUUCGAGUCCCGUACGGAACG,0.628
17,GUUCCGUUGGCGUAAUGGUAACGCGUCUGCCUGCUAAGGAGAUGACUGCGGGUUCGAGUCCCGUACGGAACG,≤ 0.5
18,GUUCCGUUGGCGUAAUGGUAACGCGUCUGGCUCCUAAGGAGAAGACUGAGGGUUCCAGUCUCGUACGGCACG,0.717
19,GUUCCGUUGGCGUAAUGGUAACGCGUCUGCGUCCUAAGGAGAAGACUGCGGGUUCGAGACCCGUACGGGACG,≤ 0.5

row,Variant,yeast fitness
1,GUUCCGUUGGCGUAAUGGUAACGCGUCUGUCUCCUAAGGAGAAGAUUACGGGUUCGAGUCCCGUACGGAACG,≤ 0.5
2,GUUCCGUUGGCGUAAUGGUAACGCGUCUGCCUUGUAAGGAGAAGACUGCGGGUACGAGUCCCGUACGGAACG,0.545
3,GUUCCGUUGGCGUAAUGGUAACGCGUCUGCCUCCUAAGGAGAUGACUGCGGGUUCGAGUCCCGUACGGAUCG,0.563
4,GUUCCGUUGGCGUAAUGGUAACGCGUCUGCCUCUUAAGGAGAAGACUGCGGGUUCGAGUCCCAUACAGGACG,≤ 0.5
5,GUUCCGUUGGCGUAAUGGUAACGCGUCUGCCUUCUAGGGCGAAGACUGCGGGUUCGCGUCCCGUACGGAACG,≤ 0.5
6,GUUCCGUUGGCGUAAUGGUAACGCGUCUGCCUCCUAAGGAGAAGACUGCGGGUUCGAGUCCCGUACGGUACG,0.771
7,GUUCCGUUGGCGUAAUGGUAACGCGUCUGCCUCCUAAGGAGAAGACUGCGGGUUCGAGUCCCGUACGGCACG,0.628
8,GUUCCGUUGGCGUAAUGGUAACGCGUCUGCAUCCUAAGGAGAAGACUGCGGGUUCGAGUCCCGUACAGAACG,0.56
9,GUUCCGUUGGCGUAAUGGUAACGCGUCUGUGUCCUAAGGAGAAGACUGUCGGUUCGAGUCCCGUACGGAACG,≤ 0.5
10,GUUCCGUUGGCGUAAUGGUAACGCGUCUGCCUCCUAAGGAGAAGGCUGCGGGUUCGAGUCCCGUACGGCCCG,≤ 0.5
11,GUUCCGUUGGCGUAAUGGUAACGCGUCUGCCUCCUAAGGAGAAGACUGCGGGUUCGCGGCCCGUACGGAACG,≤ 0.5
12,GUUCCGUUGGCGUAAUGGUAACGCGUCUGCCUAAUAAGGAGAAGACUGCGGGUUCGUGUCCCGUACGGAACG,0.54
13,GUUCCGUUGGCGUAAUGGUAACGCGUCUGGCUCCUAAGGAGAAGACUGAGGGUUCGAGUCCCGUACGGAACG,0.839
14,GUUCCGUUGGCGUAAUGGUAACGCGUCUGCCUCCUAAGGAGAAGCCUGCGGGUUCGAGUCCCGUACGGAACG,0.614
15,GUUCCGUUGGCGUAAUGGUAACGCGUCUGCCUGCUAAGGAGCAGACUGCGGGUUCGAGUCCCGUACGGAACG,0.54
16,GUUCCGUUGGCGUAAUGGUAACGCGUCUGGCUCCUAAGGAGAAGACUGCGGGUUCGAGUCCCGUACGGAACG,0.814
17,GUUCCGUUGGCGUAAUGGUAACGCGUCUGGCCCCUUAGGAGAAGACUGCGGGUUCGAGUUUCGUACGGAACG,0.566
18,GUUCCGUUGGCGUAAUGGUAACGCGUCUGCCUUCCAAAGAGAAGACUGCGGGUUCGAGUCCCGUACGGAACG,≤ 0.5
19,GUUCCGUUGGCGUAAUGGUAACGCGUCUGCGUCCUACGGAGAAGACUGCGGGUUCGAGUCCCGUAAGGAACG,0.575
